Compound activity deposited in PubChem BioAssay by several laboratories.
Rows were chosen to be rich in hits. Some 2.1% of all compounds tested hit in one or more screens of this group.
cardiac RTF act = increases calcium sensitivity of human cardiac regulated thin filaments; AID 493008; activation, % at 7.2 µM; P19429+P45379; 340,000 compounds, 0.24% hits; IANBD-labeled TnC RTF fluorescence at EC20 calcium; 0% EC20 calcium, 100% full calcium;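 active = activation above the mean over all tested compounds plus 3 SD, cut at about 30% in these data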;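 also: rise in fluorescence read as greater calcium sensitivity of cardiac thin filaments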
Efflux pump mplx = antifungal efflux pump inhibition, Nile Red retention | S. cerevisiae Candida pump triplex | inhibition, % at 10 µM | 330,000 compounds, 0.44% hits;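 active = plate passing quality check with inhibition over a set limit, or well fluorescence over plate mean plus 4 SD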;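 also: Nile Red retained in pooled yeast measured as flow cytometry median fluorescence; higher means more Nile Red kept so more efflux inhibition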
RTF Ca sens inh = cardiac RTF calcium desensitization | P19429+P45379 | IANBD-labeled cardiac RTF, Ca2+ fluorescence | inhibition, % at 7.15 µM | 340,000 compounds, 0.12% hits | AID 493244;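 active = inhibition above the mean inhibition of all tested compounds plus 3 SD, cut at about 17% in these data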;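 also: assay run at fixed EC70 calcium of 1.6 mM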
Mot1-301 SUMO = inhibitors of SUMOylation pathway: yeast Mot1-301 growth rescue | S. cerevisiae Mot1-301 growth rescue, ATP luminescence, 38.5C; percent above DMSO median, 100 means doubled | growth rescue, % at 18.8 µM | 320,000 compounds, 1% hits | AID 2716;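 active = every valid replicate shows activation above 250% relative to neutral control wells; inactive = the rest, any valid replicate at or below 250%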
ARNT TACC3 PPI = ARNT/TACC3 interaction disruption | AlphaScreen His-ARNT PAS-B/GST-TACC3 binding, luminescence; TACC3 fragment carries E629A point mutation | Q9Y6A5 | 390,000 compounds, 0.66% hits | inhibition, % at 9.99 µM;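 active = mean inhibition of replicates at least 50% and at least half of replicates each reaching 50%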
UCH37 DUB inh = human UCH37 deubiquitinating enzyme inhibition; inhibition, % (test concentration not listed); purified proteasome/UCH37, Ub-AMC cleavage fluorescence; Q9Y5K5; 330,000 compounds, 0.33% hits;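 active = mean inhibition over replicate wells above about 20%, limit read from the data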
Target sequence (Q9Y5K5 whole entry, looked up): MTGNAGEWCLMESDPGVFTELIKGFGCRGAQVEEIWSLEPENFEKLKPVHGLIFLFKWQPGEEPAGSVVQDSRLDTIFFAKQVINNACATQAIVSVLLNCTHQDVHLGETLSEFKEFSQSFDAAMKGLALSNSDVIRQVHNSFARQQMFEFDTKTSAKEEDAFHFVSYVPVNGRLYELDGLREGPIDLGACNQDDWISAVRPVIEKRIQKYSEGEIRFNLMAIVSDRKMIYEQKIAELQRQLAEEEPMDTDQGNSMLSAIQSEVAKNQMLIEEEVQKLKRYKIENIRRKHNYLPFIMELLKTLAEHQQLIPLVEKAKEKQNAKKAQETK
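Signal – fluorescence, ex 355 nm, em 460 nm · System – Proteasome-bound UCH37 · Input – 0.15 nM proteasome as dispensed · Timing – 30 min preincubation with enzyme, 25 min cleavage at room temperature · Read-out basis – percent inhibition of cleavage signal versus uninhibited and no-proteasome wells · Medium – Tris-HCl pH 7.4 with ATP-MgCl2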
Hits are given with their value; i = inactive; nt = no result shown; + = active, no number; ! = a repeat was not active.

SMILES	cardiac RTF act	Efflux pump mplx	RTF Ca sens inh	Mot1-301 SUMO	ARNT TACC3 PPI	UCH37 DUB inh
CC(C)[C@H](NC(=O)N1c2ccccc2NC(=O)[C@@H]1C(C)C)C(=O)N[C@@H](C(=O)O)c1ccccc1	i	i	i	910.4	i	i
CCNCC(=O)N1c2ccccc2CCc2ccc(NC(=O)OCC)cc21	i	i	i	293	i	i
CCN(C1CCS(=O)(=O)C1)S(=O)(=O)c1ccc2ccccc2c1 (stereo not drawn)	i	i	i	325	i	i
COc1ccccc1-n1c(=O)[nH]c2c(C(N)=O)nc(-c3cccnc3)nc21	i	i	i	i	i	i
OC(CNCc1ccncc1)c1ccccc1 (stereo not drawn)	i	i	i	i	i	i
C=CCc1cccc(/C=N/NC(=O)C[n+]2ccccc2)c1O	i	i	i	i	80.2	nt
O=C1/C(=C/C=C/c2ccccc2)Oc2c1ccc(O)c2CN1CCN(CCO)CC1	43	i	i	i	i	i
C#CCOCCOCCOCCNc1nc(N2CCN(C(=O)Cn3cc(CC(C)O)nn3)CC2)nc(N2CCN(C(=O)[C@H](CCCCN)n3cc(CCC(=O)O)nn3)CC2)n1 (stereo partly drawn)	i	i	i	i	i	i
Cc1cc(C)c(S(=O)(=O)N2CCCOC2CNC(=O)C(=O)NCCCn2ccnc2)c(C)c1 (stereo not drawn)	i	i	i	i	i	i
COc1ccc(CNc2ccc(C)c(C)c2)cc1	i	i	i	i	i	i
CCOC(=O)c1cnc(-n2[nH]c(C)c(Cc3ccccc3)c2=O)[nH]c1=O	i	i	i	i	75	i
COc1ccc(Nc2nc(N3CCCC3)c3ccccc3n2)cc1	i	i	i	i	i	i
CN(C)c1ccc(-n2cccc2/C=C/[N+](=O)[O-])cc1	i	i	i	i	i	nt
Cc1[nH][nH]c(=O)c1C(c1cc(Br)ccc1O)c1c(C)[nH][nH]c1=O	i	i	i	i	+	i
CCN=C1SC(C(=O)Nc2cc(Cl)cc(Cl)c2)CC(=O)N1CC (stereo not drawn)	i	i	i	i	+	i
CN(C)C=Nc1c(C(=O)NCc2ccccc2)nnn1Cc1ccccc1	nt	nt	nt	nt	nt	i
O=C(COC(=O)c1c2c(nc3ccccc13)/C(=C/c1ccco1)CC2)NC1CCCC1	i	nt	17	nt	i	i
CCOc1ccccc1NC(=S)Nc1ccc2cn[nH]c2c1	i	i	i	nt	+	i
CCn1ccc(C(=O)NC2C(=O)N3C(C(=O)O)=C(C)CSC23)n1 (stereo not drawn)	i	i	i	i	i	i
Cc1nc(N/N=C/c2ccc(O)cc2O)cc(N2CCOCC2)n1	i	i	i	i	65	nt
COc1ccc(/C=N\Nc2ccccc2[N+](=O)[O-])c(C(=O)O)c1OC	i	i	i	974	i	nt
CC(C(=O)N(C)Cc1ccccc1)N1CCN(C/C=C/c2ccccc2)CC1 (stereo not drawn)	i	i	i	282	i	i
Cc1cc(OCC(=O)Nc2ccc(CN3CCOCC3)cc2)c2c(C)c(C)c(=O)oc2c1	i	i	i	305.1	i	i
Oc1ccc(C=NNc2ccccn2)c(O)c1	i	nt	i	nt	60	nt
CN1CCN(C(=O)c2c(O)c3cccc4c3n(c2=O)CC4)CC1	i	i	i	i	i	i
SMILES	cardiac RTF act	Efflux pump mplx	RTF Ca sens inh	Mot1-301 SUMO	ARNT TACC3 PPI	UCH37 DUB inh
COc1ccccc1NN=C(C#N)C(=N)N1CCOCC1	nt	nt	nt	nt	nt	i
Cn1nccc1C(=O)N1CCN(c2ccccc2Cl)CC1	i	i	i	i	i	i
Cc1cc2nc3c(=O)[nH]c(=O)[nH]c3nc2c([N+](=O)[O-])c1N	140	nt	i	nt	i	i
CC(C)CCNC(=O)CON=Cc1ccccc1OC(F)F	nt	nt	nt	nt	nt	i
Cc1ccc(C)c(NN=C2CCCNC2=O)c1	nt	nt	nt	nt	nt	i
COc1cc(C=NNC(N)=S)ccc1OCc1ccc(C)cc1	nt	nt	nt	nt	nt	i
CCC(Sc1nc(N)cc(=O)[nH]1)C(=O)NC(C(=O)OC)c1ccccc1 (stereo not drawn)	nt	i	nt	nt	nt	32.3
Cc1ccc(NC(=O)CSCC(=O)Nc2ccccc2C(=O)N2CCCCC2)cc1	i	i	i	i	i	i
COc1cc(C=NNc2nc3ccccc3s2)ccc1OC(=O)c1ccccc1F	nt	nt	nt	nt	nt	i
Cc1ccc(C(=O)CCc2ccc(N)cc2)cc1	i	i	i	318.1	i	i
CC(=O)Nc1ccc(S(=O)(=O)Nc2ccc(C(=O)NCC(=O)O)cc2)cc1	i	i	i	348.9	i	i
O=C(NCc1ccccn1)c1n[nH]c2ccccc12	i	i	i	i	24	i
NC(=O)NC(=O)CC1S/C(=N/N=Cc2ccccc2)NC1=O (stereo not drawn)	nt	nt	nt	nt	nt	i
Cn1c(=O)c2c(ncn2CC(=O)NN=C/C(Br)=C/c2ccccc2)n(C)c1=O	nt	nt	nt	nt	nt	i
Cc1nnc(NN=Cc2cc([N+](=O)[O-])c(N3CCC(C)CC3)cc2N2CCC(C)CC2)n1N	nt	nt	nt	nt	nt	i
CCCCOc1ccccc1C1NC(=O)NC(C)=C1C(=O)OCCOCC (stereo not drawn)	i	i	i	i	i	i
CCOC(=O)c1c(C)[nH]c(N=Nc2cc(C(=O)O)cc(C(=O)O)c2)c1C	i	i	i	i	i	24
O=C(Nc1nccs1)c1cccc(N2C(=O)C3C4C=CC(C4)C3C2=O)c1 (stereo not drawn)	i	i	i	i	i	29.1
Cc1cc(C)n(C(C[N+](=O)[O-])c2ccc(Cl)cc2)n1 (stereo not drawn)	i	i	i	279	i	nt
CN(C)c1ccc(/C=C/C(=O)c2ccc(O)cc2)cc1	72	nt	i	nt	i	nt
N#C/C(=C\C=C\c1ccccc1)C(=O)NCc1ccco1	i	i	i	i	i	i
CCN(CC)c1ccc2cc(-c3nc4ccccc4[nH]3)c(=O)oc2c1	+	i	i	i	i	i
CCN1CC=C2C(C1)C(c1ccc(Cl)s1)C(C#N)=C(N)C2(C#N)C#N (stereo not drawn)	30.0	i	i	i	i	i
COc1ccc(OC)c(/C=C2/Sc3ccccc3C2=O)c1	36.5	i	i	i	i	i
CCN(CC)S(=O)(=O)c1ccc(N/N=C/c2ccc(O)cc2O)nc1	i	i	i	i	46	nt
SMILES	cardiac RTF act	Efflux pump mplx	RTF Ca sens inh	Mot1-301 SUMO	ARNT TACC3 PPI	UCH37 DUB inh
Cc1cc(C)cc(N2C(=O)CC(Sc3nnnn3-c3ccccc3)C2=O)c1 (stereo not drawn)	i	i	i	292.4	i	i
O=C(CCn1c(=O)[nH]c2ccsc2c1=O)NCc1ccc(F)cc1	i	i	i	451	i	i
O=C(NN=Cc1cccnc1)c1cc(C2CC2)nc2ccccc12	nt	nt	nt	nt	nt	i
N#C/C(=C\c1ccc(-c2ccc(C(=O)O)cc2)o1)c1nc2ccccc2[nH]1	54	nt	i	nt	i	i
O=C1C(=O)N(CCCN2CCOCC2)C(c2ccc(F)cc2)/C1=C(/O)c1ccccc1 (stereo not drawn)	i	i	i	i	i	23
CCN(CC)c1ccc(-c2sc(Nc3ccccc3)n[n+]2-c2ccc(F)cc2)cc1	31	i	i	i	i	i
O=C(NN=Cc1c[nH]c2ccccc12)c1ccncc1	nt	nt	nt	nt	nt	i
O=S(=O)(Nc1cccc2cccnc12)c1ccccc1	i	i	i	i	i	nt
COc1ccc(C=NN2CCN(c3ccc(Cl)cc3)CC2)cc1	nt	nt	nt	nt	nt	i
Cc1cc(C)nc(N=C(N)N2CCc3ccccc32)n1	nt	nt	nt	nt	nt	i
